From ChEMBL document CHEMBL3751664, “Design, Synthesis, and Identification of Silicon Incorporated Oxazolidinone Antibiotics with Improved Brain Exposure” (ACS Med Chem Lett, 2015)
Values after ≈ are worked out from the molar mass of the structure shown.

Tests used:
[1] = Solubility of compound at pH 1.2 by HPLC analysis; format: physicochemical; conditions: buffer
[2] = Solubility of compound at pH 2.2 by HPLC analysis; format: physicochemical; conditions: buffer
[3] = Solubility of compound at pH 4.5 by HPLC analysis; format: physicochemical; conditions: buffer
[4] = Solubility of compound at pH 7.4 by HPLC analysis; format: physicochemical; conditions: buffer
[5] = Solubility of compound at pH 10.2 by HPLC analysis; format: physicochemical; conditions: buffer
Plasma [6] = experiment: Metabolic stability in rat plasma by LC-MS/MS analysis; format: ADME, cell-free
Method in brief: (§1)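 Plasma stability is expressed as % compound remaining after incubation in plasma.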

Plasma [7] = experiment: Metabolic stability in human plasma by LC-MS/MS analysis; format: ADME, cell-free; method in brief: as §1
[8] = Metabolic stability in mouse liver microsomes after 30 mins by LC-MS/MS analysis; format: ADME; conditions: read-out: Stability
Method in brief: (§2)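 Compounds are incubated with liver microsomes for 30 min, and the result is expressed as % parent remaining (% metabolic stability).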

[9] = Metabolic stability in rat liver microsomes after 30 mins by LC-MS/MS analysis; format: ADME; conditions: read-out: Stability; method in brief: as §2
[10] = Metabolic stability in human liver microsomes after 30 mins by LC-MS/MS analysis; format: ADME; conditions: read-out: Stability; method in brief: as §2
[11] = Plasma protein binding in human; format: ADME, cell-free; conditions: read-out: PPB (converted)
[12] = Cmax in BALB/c mouse brain at 10 mg/kg, po by LC-MS/MS analysis; format: ADME, organism-based; set-up: dose 10 mg/kg, route oral
Method in brief: (§3)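 Single oral 10 mg/kg dose, with 2 animals per group. Brain and plasma sampled; brain Cmax is reported as μg/g and brain AUC0-t and AUC0-inf as μg·h/g. Brain-to-plasma ratios are derived from AUC values, and also from Cmax.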

Brain [13] = experiment: AUC (0 to t) in BALB/c mouse brain at 10 mg/kg, po by LC-MS/MS analysis; format: ADME, organism-based; conditions: in vivo; method in brief: as §3
Brain [14] = experiment: AUC (0 to infinity) in BALB/c mouse brain at 10 mg/kg, po by LC-MS/MS analysis; format: ADME, organism-based; set-up: dose 10 mg/kg, time infinity, route oral; conditions: in vivo; method in brief: as §3
[15] = Cmax in BALB/c mouse plasma at 10 mg/kg, po by LC-MS/MS analysis; format: ADME, organism-based; set-up: dose 10 mg/kg, route oral; method in brief: as §3
[16] = AUC (0 to t) in BALB/c mouse plasma at 10 mg/kg, po by LC-MS/MS analysis; format: ADME, organism-based; method in brief: as §3
[17] = AUC (0 to infinity) in BALB/c mouse plasma at 10 mg/kg, po by LC-MS/MS analysis; format: ADME, organism-based; set-up: dose 10 mg/kg, time infinity, route oral; method in brief: as §3
[18] = Ratio of Cmax in brain to plasma in BALB/c mouse at 10 mg/kg, po; format: ADME, organism-based; method in brief: as §3
[19] = Ratio of AUC (0 to t) in brain to plasma in BALB/c mouse at 10 mg/kg, po; format: ADME, organism-based; method in brief: as §3
[20] = Ratio of AUC (0 to infinity) in brain to plasma in BALB/c mouse at 10 mg/kg, po; format: ADME, organism-based; method in brief: as §3
Streptococcus pneumoniae [21] = experiment: Antibacterial activity against Streptococcus pneumoniae ATCC 49619 by microbroth dilution method; format: functional
Method in brief: (§4)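 MIC is determined by broth microdilution and expressed in μg/mL.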

Streptococcus pneumoniae [22] = experiment: Antibacterial activity against Streptococcus pneumoniae ATCC 6303 by microbroth dilution method; format: functional; method in brief: as §4
Streptococcus pneumoniae [23] = experiment: Antibacterial activity against linezolid-resistant Streptococcus pneumoniae 6303 by microbroth dilution method; format: functional; method in brief: as §4
Streptococcus pneumoniae [24] = experiment: Antibacterial activity against pencillin-resistant erm+ve Streptococcus pneumoniae ATCC 700904 by microbroth dilution method; format: functional; method in brief: as §4
Neisseria meningitidis [25] = experiment: Antibacterial activity against clinical isolate Neisseria meningitidis E-63 by microbroth dilution method; format: functional
Method in brief: (§5)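 Minimum inhibitory concentration (MIC) read by broth microdilution and reported in μg/mL. The same microbroth screen was run on the broader panel of facultative bacteria.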

Neisseria meningitidis [26] = experiment: Antibacterial activity against clinical isolate Neisseria meningitidis M-1 by microbroth dilution method; format: functional; method in brief: as §5
Neisseria meningitidis [27] = experiment: Antibacterial activity against clinical isolate Neisseria meningitidis 306 by microbroth dilution method; format: functional; method in brief: as §5
Neisseria meningitidis [28] = experiment: Antibacterial activity against clinical isolate Neisseria meningitidis E-95 by microbroth dilution method; format: functional; method in brief: as §5
Neisseria meningitidis [29] = experiment: Antibacterial activity against clinical isolate Neisseria meningitidis 184 by microbroth dilution method; format: functional; method in brief: as §5

SMILES | solubility [1] | solubility [2] | solubility [3] | Stability (Plasma [6]) | Stability (Plasma [7]) | remaining at 0.5 h [8] | remaining at 0.5 h [9] | remaining at 0.5 h [10] | Cmax [12] | AUCt (Brain [13]) | AUC (Brain [14]) | Cmax [15] | AUC(0-t) [16] | AUC(0-inf) [17] | MIC (Streptococcus pneumoniae [23]) | MIC (Neisseria meningitidis [25]) | MIC (Neisseria meningitidis [26]) | MIC (Neisseria meningitidis [27]) | MIC (Neisseria meningitidis [28]) | MIC (Neisseria meningitidis [29]) | also measured
CC(=O)NC[C@H]1CN(c2ccc(N3CC[Si](C)(C)CC3)c(F)c2)C(=O)O1 | 50 µM (≈ 19 µg/mL) | 50 µM (≈ 19 µg/mL) | 41 µM (≈ 15.6 µg/mL) | 97.3% | 100% | 40.8% | 10.8% | 48.9% | 1330 ng/g | 3.01 µg·h/g | 3.05 µg·h/g | 1050 ng/mL | 1780 ng·h/mL | 1800 ng·h/mL | > 32 µg/mL | 32 µg/mL (≈ 84.3 µM) | > 32 µg/mL | > 32 µg/mL | > 32 µg/mL | > 32 µg/mL | solubility [4]: 40 µM (≈ 15.2 µg/mL); solubility [5]: 41 µM (≈ 15.6 µg/mL); fraction unbound [11]: 0.0567; Kp [18]: 1.27; Kp [19]: 1.69; Kp [20]: 1.69; MIC (Streptococcus pneumoniae [21]): 8 µg/mL (≈ 21.1 µM); MIC (Streptococcus pneumoniae [22]): 4 µg/mL (≈ 10.5 µM); MIC (Streptococcus pneumoniae [24]): 4 µg/mL (≈ 10.5 µM)
COC(=S)NC[C@H]1CN(c2ccc(N3CC[Si](C)(C)CC3)c(F)c2)C(=O)O1 | 48 µM (≈ 19.8 µg/mL) | 47 µM (≈ 19.3 µg/mL) | 9 µM (≈ 3.7 µg/mL) | 100% | 100% | 15.2% | 5.7% | 43% | 1470 ng/g | 3.11 µg·h/g | 3.24 µg·h/g | 370 ng/mL | 870 ng·h/mL | 930 ng·h/mL | 32 µg/mL (≈ 77.8 µM) | 32 µg/mL (≈ 77.8 µM) | 32 µg/mL (≈ 77.8 µM) | 32 µg/mL (≈ 77.8 µM) | 32 µg/mL (≈ 77.8 µM) | 32 µg/mL (≈ 77.8 µM) | solubility [4]: 2 µM (≈ 0.823 µg/mL); solubility [5]: 2 µM (≈ 0.823 µg/mL); Kp [18]: 3.96; Kp [19]: 3.57; Kp [20]: 3.49; MIC (Streptococcus pneumoniae [21]): 4 µg/mL (≈ 9.72 µM); MIC (Streptococcus pneumoniae [22]): 4 µg/mL (≈ 9.72 µM); MIC (Streptococcus pneumoniae [24]): 4 µg/mL (≈ 9.72 µM)
CC(=O)NC[C@H]1CN(c2cc(F)c(N3CC[Si](C)(C)CC3)c(F)c2)C(=O)O1 | 48 µM (≈ 19.1 µg/mL) | 43 µM (≈ 17.1 µg/mL) | 20 µM (≈ 7.95 µg/mL) | 94.7% | 100% | 68.4% | 9.6% | 69.8% | 5580 ng/g | 14.74 µg·h/g | 16.44 µg·h/g | 2020 ng/mL | 5800 ng·h/mL | 6210 ng·h/mL | > 32 µg/mL | > 32 µg/mL | > 32 µg/mL | > 32 µg/mL | > 32 µg/mL | > 32 µg/mL | solubility [4]: 17 µM (≈ 6.76 µg/mL); solubility [5]: 20 µM (≈ 7.95 µg/mL); fraction unbound [11]: 0.004; Kp [18]: 2.76; Kp [19]: 2.54; Kp [20]: 2.65; MIC (Streptococcus pneumoniae [21]): 16 µg/mL (≈ 40.3 µM); MIC (Streptococcus pneumoniae [22]): 8 µg/mL (≈ 20.1 µM); MIC (Streptococcus pneumoniae [24]): 16 µg/mL (≈ 40.3 µM)
CC(=O)NC[C@H]1CN(c2ccc(N3CCOCC3)c(F)c2)C(=O)O1 [LINEZOLID] |  |  |  | 100% | 100% | 100% | 88.3% | 100% | 450 ng/g | 0.83 µg·h/g | 0.9 µg·h/g | 3650 ng/mL | 7580 ng·h/mL | 7700 ng·h/mL | 32 µg/mL (≈ 94.9 µM) | 8 µg/mL (≈ 23.7 µM) | 8 µg/mL (≈ 23.7 µM) | 8 µg/mL (≈ 23.7 µM) | 8 µg/mL (≈ 23.7 µM) | 8 µg/mL (≈ 23.7 µM) | fraction unbound [11]: 0.74
